From paper PMC4141080 (FEBS Open Bio, 2014)

Key:
Format in all cases: biochemical, Aplysia kurodai
Conditions in all cases: standard assay 37 °C; pH of kinetics not told
[1] = tested on: ApAGL74 (74-kDa α-glucosidase); test: fluorometric 4-methylumbelliferone release
Summary of the method: (§1)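 Each α-glucosidase was purified from sea hare digestive fluid. The fluid was squeezed from the stomach lumen, cut with 0–60% ammonium sulfate, then run through ion-exchange, phenyl-Sepharose, Sephacryl S-100 and Mono Q chromatography, with purity checked by SDS–PAGE. Substrate was 4-MU-α-glucoside. Released 4-methylumbelliferone was read fluorometrically (ex 365 nm, em 450 nm). One unit releases 1 μmol 4-methylumbelliferone/min at 37 °C.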

[2] = tested on: ApAGL86 (86-kDa α-glucosidase); test: fluorometric 4-methylumbelliferone release
Summary of the method: as §1

[3] = tested on: ApAGL74 (74-kDa α-glucosidase); test: glucose release
Summary of the method: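 The α-glucosidase was purified chromatographically from the ammonium sulfate (0–60%) fraction of stomach-lumen digestive fluid of sea hare. Glucose liberated from substrate was quantified with a glucose oxidase-based kit.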

[4] = tested on: ApAGL86 (86-kDa α-glucosidase); test: glucose release

Row | Km [1] [mM] | Km [2] [mM] | Km [3] [mM] | Km [4] [mM] | Structure (SMILES)
1 | 0.0479 ± 0.0106 | 0.412 ± 0.006 | – | – | Cc1cc(=O)oc2cc(O[C@H]3O[C@H](CO)[C@@H](O)[C@H](O)[C@H]3O)ccc12 [4MU-α-glucoside]
2 | – | – | 14.2 ± 0.9 | 16.5 ± 0.05 | OC[C@H]1O[C@H](OC[C@H]2OC(O)[C@H](O)[C@@H](O)[C@@H]2O)[C@H](O)[C@@H](O)[C@@H]1O (stereo partly shown) [Isomaltose]
3 | – | – | 31.7 ± 2.1 | 33.6 ± 1.55 | OC[C@H]1O[C@@](CO)(O[C@H]2O[C@H](CO)[C@@H](O)[C@H](O)[C@H]2O)[C@@H](O)[C@@H]1O [Sucrose]
4 | – | – | 4.98 ± 0.06 | – | OC[C@H]1O[C@H](O[C@H]2[C@H](O)[C@@H](O)C(O)O[C@@H]2CO)[C@H](O)[C@@H](O)[C@@H]1O (stereo partly shown) [Maltose]
